The results in this text go back to ChEMBL document CHEMBL4393678, “Novel Tetrahydroquinazolinamines as Selective Histamine 3 Receptor Antagonists for the Treatment of Obesity” (J Med Chem, 2019).

The nature of data set [1]: Toxicity in lean C57BL/6J mouse assessed as change in body weight at 20 mg/kg, po measured after 6 weeks. In kind it is organism-based. Particulars: in vivo, 1008 h.
In data set [2] the test system is Mus musculus. Put plainly: Anti-obesity activity in 16 hrs fasted db/db-induced obese […] mouse model assessed as reduction in body weight at 20 mg/kg, po measured after 4 weeks. It counts as functional, organism-based.
Data set [3] is described as follows: Toxicity in lean C57BL/6J mouse assessed as effect on cumulative food intake at 20 mg/kg, po. In kind it is organism-based. The following applies: in vivo. In a few lines: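 Lean male C57BL/6J mice fasted 12 h (8 am-8 pm, water available), singly housed, given 20 mg/kg orally in 5% gum acacia/saline or vehicle. Cumulative food intake measured over 4 h night phase (9 pm-1 am) starting 30 min after dosing.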

For data set [4], the system named is Mus musculus. Put plainly: Anti-obesity activity in 16 hrs fasted db/db-induced obese C57BL/6J mouse model assessed as change in blood HDL level at 20 mg/kg, po measured after 6 weeks. In kind it is functional, organism-based.
A short description of data set [5]: Ratio of AUClast in C57BL/6J mouse serum assessed as 4-(2-Amino-8-methyl-5,6,7,8-tetrahydroquinazolin-4-yl)phenol level to AUClast in C57BL/6J mouse serum. It counts as ADME. In a few lines:
(§1)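 Male C57BL/6J mice (6–8 weeks) were fasted 12–16 h, then given a single oral dose of 20 mg/kg as a 2.5 mg/mL suspension in 1% gum acacia/water (n=5 per time point). Serum and brain (homogenised 1:6 in PBS) were sampled up to 24 h. Parent and demethylated metabolite were measured by LC-MS/MS (range 0.25–200 ng/mL). AUC ran to the last observation.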

The target in data set [6] is Voltage-gated inwardly rectifying potassium channel KCNH2 (Homo sapiens, UniProt Q12809). As to the kind of experiment: Inhibition of tracer Red binding to human ERG expressed in membranes up to 10 uM after 3 hrs by fluorescence polarization assay.
Voltage-gated inwardly rectifying potassium channel KCNH2, sequence (Q12809 whole entry): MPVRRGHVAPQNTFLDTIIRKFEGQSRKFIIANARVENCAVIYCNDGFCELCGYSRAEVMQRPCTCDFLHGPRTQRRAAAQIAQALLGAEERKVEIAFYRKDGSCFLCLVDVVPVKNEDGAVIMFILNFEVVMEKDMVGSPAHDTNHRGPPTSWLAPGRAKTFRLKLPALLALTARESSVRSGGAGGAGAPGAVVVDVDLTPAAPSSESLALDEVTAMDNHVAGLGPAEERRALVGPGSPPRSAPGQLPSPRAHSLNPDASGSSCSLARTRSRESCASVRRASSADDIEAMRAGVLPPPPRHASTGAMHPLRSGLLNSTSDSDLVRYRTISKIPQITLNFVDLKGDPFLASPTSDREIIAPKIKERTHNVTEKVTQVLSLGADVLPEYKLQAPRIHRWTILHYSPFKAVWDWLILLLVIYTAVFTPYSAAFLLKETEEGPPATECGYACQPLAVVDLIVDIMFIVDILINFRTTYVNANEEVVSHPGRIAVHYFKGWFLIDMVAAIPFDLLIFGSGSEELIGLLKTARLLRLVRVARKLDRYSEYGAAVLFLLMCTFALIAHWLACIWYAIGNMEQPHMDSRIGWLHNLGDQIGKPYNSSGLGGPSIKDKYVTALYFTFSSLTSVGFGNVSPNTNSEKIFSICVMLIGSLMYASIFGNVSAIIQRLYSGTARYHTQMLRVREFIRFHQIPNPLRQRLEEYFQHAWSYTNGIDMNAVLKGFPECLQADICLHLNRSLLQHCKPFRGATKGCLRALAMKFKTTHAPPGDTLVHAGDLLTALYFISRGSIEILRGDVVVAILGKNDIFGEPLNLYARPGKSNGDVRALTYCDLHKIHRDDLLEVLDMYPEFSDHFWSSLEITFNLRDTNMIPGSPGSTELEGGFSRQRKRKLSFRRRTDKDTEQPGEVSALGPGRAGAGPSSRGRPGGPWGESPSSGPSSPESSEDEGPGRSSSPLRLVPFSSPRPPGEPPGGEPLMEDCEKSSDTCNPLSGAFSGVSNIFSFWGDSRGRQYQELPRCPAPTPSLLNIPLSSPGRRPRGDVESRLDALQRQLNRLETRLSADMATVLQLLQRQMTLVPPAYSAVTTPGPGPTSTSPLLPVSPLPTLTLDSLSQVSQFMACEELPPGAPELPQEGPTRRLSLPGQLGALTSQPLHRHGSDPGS
Data set [7] has as its system Mus musculus. Put plainly: Anorexic effect in high fat diet-induced obese C57BL/6J mouse model assessed as reduction in cumulative food intake at 10 mg/kg, po pretreated for 30 mins followed by food addition measured after 4 hrs relative to control. In kind it is functional. Also on record: scale not given: the % may be the effect or the level left. In a few lines: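 Male C57BL/6J mice on high-fat diet, starved 12 h (8 am–8 pm) with water available, housed singly. Oral dose in 5% gum acacia in normal saline, vehicle group alongside. Food given 30 min after dosing, and cumulative intake measured over the 4 h night phase (9 pm–1 am). One-way ANOVA with Newman-Keuls test.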

Data set [8] deals with T1, Muscarinic acetylcholine receptor M5 (Homo sapiens) (UniProt P08912).
T1 sequence (whole entry): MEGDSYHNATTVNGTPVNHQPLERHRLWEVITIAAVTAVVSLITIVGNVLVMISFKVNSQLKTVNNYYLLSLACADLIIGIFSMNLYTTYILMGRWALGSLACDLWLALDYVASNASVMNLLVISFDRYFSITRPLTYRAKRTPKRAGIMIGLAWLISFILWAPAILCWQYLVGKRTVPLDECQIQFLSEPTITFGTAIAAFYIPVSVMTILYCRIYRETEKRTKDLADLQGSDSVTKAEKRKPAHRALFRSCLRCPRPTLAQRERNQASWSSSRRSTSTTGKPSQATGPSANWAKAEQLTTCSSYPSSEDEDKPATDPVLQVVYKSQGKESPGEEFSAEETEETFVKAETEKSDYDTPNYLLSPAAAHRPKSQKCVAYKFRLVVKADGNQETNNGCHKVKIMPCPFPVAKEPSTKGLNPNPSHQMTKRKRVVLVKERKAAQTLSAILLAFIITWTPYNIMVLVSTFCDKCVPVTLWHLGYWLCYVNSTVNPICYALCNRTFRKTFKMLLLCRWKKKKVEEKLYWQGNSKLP
Put plainly: Agonist activity at M5R (unknown origin) expressed in HEK293 cells harboring luc2P/NFAT-RE plasmid at 10 uM after 6 to 8 hrs by luciferase reporter gene assay. In kind it is cell-based. In a few lines:
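NFAT-RE luciferase assay in HEK293T cells transiently co-transfected with luc2P/NFAT-RE plasmid and receptor plasmid. Cells plated in DMEM and incubated overnight at 37 °C, 5% CO₂. Compounds and reference ligands applied for 6-8 h. Luciferase read after adding Bright-Glo substrate (1 mg/ml final).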
For orientation: Reporter assays use an easily measured gene product as a stand-in for the process of interest.

Data set [9] concerns Mus musculus. Put plainly: Anti-obesity activity in high fat diet-induced obese C57BL/6J mouse model assessed as change in blood TG level at 10 to 20 mg/kg, po measured after 6 weeks. It counts as functional, organism-based. Summed up: (§2)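 At the end of treatment (six weeks HFD, four weeks db/db), mice euthanized with avertin 350 mg/kg. Blood taken by cardiac puncture into 3.8% sodium citrate. Plasma separated at 4000 rpm and stored at -80 °C. TG, TC, HDLc and LDLc measured on a bio-analyzer.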

The target in data set [10] is D(3) dopamine receptor (Homo sapiens) (UniProt P35462). Put plainly: Antagonist activity at D3 receptor (unknown origin).
D(3) dopamine receptor (Homo sapiens), sequence (P35462 whole entry): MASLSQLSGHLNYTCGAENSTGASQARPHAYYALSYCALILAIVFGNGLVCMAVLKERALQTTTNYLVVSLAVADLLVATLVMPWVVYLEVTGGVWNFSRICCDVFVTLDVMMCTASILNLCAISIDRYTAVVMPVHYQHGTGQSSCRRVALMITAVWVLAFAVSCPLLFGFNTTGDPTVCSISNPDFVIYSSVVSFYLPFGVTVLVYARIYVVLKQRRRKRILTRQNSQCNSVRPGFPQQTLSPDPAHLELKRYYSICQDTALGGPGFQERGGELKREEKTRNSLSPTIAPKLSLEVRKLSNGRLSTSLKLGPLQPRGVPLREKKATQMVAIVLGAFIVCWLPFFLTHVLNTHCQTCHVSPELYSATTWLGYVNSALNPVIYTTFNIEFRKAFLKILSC
Data set [11] addresses D(1B) dopamine receptor (Homo sapiens) (UniProt P21918). Put plainly: Antagonist activity at Gs-coupled D5 receptor (unknown origin) expressed in HEK293T cells assessed as reduction in histamine-induced inhibition of forskolin-stimulated cAMP accumulation preincubated for 10 to 15 followed by histamine addition for 10 mins and subsequent forskolin-stimulation by Glo-sensor assay. It counts as functional, cell-based. Background: Changes in cAMP serve as a functional read-out for many G protein-coupled receptors.

Data set [12] relates to Mus musculus. As to the kind of experiment: Anti-obesity activity in high fat diet-induced obese C57BL/6J mouse model assessed as change in HDL level at 10 to 20 mg/kg, po measured after 6 weeks. In kind it is functional, organism-based. Summed up: as §2
Data set [13] relates to Mus musculus. As to the kind of experiment: Anti-obesity activity in high fat diet-induced obese C57BL/6J mouse model assessed as change in body weight at 10 mg/kg, po measured after 6 weeks (reference value: 3.86 +/- 0.99 g). In kind it is functional. In a few lines:
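Male C57BL/6J mice (6–8 weeks, 22–25 g) on high-fat diet, with a normal-chow group included. Daily chronic oral dosing against vehicle for six weeks. Percent body weight change followed over the treatment days, and net body weight change taken at six weeks. n=5-6 per group. Two-way ANOVA, or one-way ANOVA with Newman-Keuls test.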

Data set [14] is described as follows: Ratio of AUClast in C57BL/6J mouse brain to AUClast in C57BL/6J mouse serum. It counts as ADME. In a few lines:
as §1

A short description of data set [15]: Cmax in C57BL/6J mouse serum assessed as 4-(2-Amino-8-methyl-5,6,7,8-tetrahydroquinazolin-4-yl)phenol level at 20 mg/kg, po by LC-MS/MS analysis. Also on record: dose 20 mg/kg, route oral. It counts as ADME, organism-based. The following applies: in vivo. In a few lines:
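Male C57BL/6J mice (6-8 weeks, 20 ± 5 g) fasted overnight (12-16 h) got a single 20 mg/kg oral dose as 2.5 mg/mL suspension in 1% w/v gum acacia; n=5 per time point. Serum and brain (PBS homogenate 1:6 w/v) sampled up to 24 h. Parent and demethylated metabolite quantified by LC-MS/MS after liquid-liquid extraction (C18, MRM, phenacetin internal standard; linear 0.25-200 ng/mL). Two-compartment open model fit.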

Data set [16] deals with D(1A) dopamine receptor (Homo sapiens) (UniProt P21728). As to the kind of experiment: Agonist activity at Gs-coupled D1 receptor (unknown origin) expressed in HEK293T cells assessed as inhibition of forskolin-stimulated cAMP accumulation preincubated for 10 to 15 followed by forskolin-stimulation by Glo-sensor assay. In kind it is functional, cell-based.
D(1A) dopamine receptor (Homo sapiens), sequence (P21728 whole entry): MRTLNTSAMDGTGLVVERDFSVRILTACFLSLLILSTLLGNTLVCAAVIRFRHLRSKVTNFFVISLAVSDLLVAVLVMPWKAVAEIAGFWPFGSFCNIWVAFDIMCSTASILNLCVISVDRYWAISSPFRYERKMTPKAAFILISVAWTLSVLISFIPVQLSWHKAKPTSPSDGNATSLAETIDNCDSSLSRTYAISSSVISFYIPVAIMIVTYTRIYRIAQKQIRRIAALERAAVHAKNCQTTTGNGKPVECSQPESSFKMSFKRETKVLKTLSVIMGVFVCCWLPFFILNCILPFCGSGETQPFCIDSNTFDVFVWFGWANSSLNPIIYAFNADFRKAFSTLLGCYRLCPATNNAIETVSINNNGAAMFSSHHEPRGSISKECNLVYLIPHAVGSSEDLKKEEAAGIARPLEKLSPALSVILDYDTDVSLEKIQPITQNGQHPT
Data set [17] concerns the target Histamine H4 receptor (Homo sapiens) (UniProt Q9H3N8). Put plainly: Agonist activity at recombinant human Gi-coupled H4 receptor expressed in HEK293T cells assessed as inhibition of forskolin-stimulated cAMP accumulation at 10 uM preincubated for 10 to 15 followed by forskolin-stimulation by Glo-sensor assay. In kind it is functional, cell-based.

The source made the active and inactive calls. No cut-off for these calls is given here.

D(1B) dopamine receptor (Homo sapiens), sequence (P21918 whole entry): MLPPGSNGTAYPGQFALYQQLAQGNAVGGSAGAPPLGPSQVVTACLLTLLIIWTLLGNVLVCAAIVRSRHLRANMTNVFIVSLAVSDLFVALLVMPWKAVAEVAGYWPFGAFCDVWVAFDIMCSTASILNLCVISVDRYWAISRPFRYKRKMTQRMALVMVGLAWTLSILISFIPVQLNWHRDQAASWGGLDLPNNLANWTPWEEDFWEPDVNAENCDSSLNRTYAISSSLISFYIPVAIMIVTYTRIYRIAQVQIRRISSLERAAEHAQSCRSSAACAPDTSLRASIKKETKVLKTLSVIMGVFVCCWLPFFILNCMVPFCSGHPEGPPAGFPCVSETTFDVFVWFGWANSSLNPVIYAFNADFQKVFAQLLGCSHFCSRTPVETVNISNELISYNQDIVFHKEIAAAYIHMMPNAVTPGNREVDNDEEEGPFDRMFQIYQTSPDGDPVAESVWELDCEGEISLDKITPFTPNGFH
Histamine H4 receptor (Homo sapiens), sequence (Q9H3N8 whole entry): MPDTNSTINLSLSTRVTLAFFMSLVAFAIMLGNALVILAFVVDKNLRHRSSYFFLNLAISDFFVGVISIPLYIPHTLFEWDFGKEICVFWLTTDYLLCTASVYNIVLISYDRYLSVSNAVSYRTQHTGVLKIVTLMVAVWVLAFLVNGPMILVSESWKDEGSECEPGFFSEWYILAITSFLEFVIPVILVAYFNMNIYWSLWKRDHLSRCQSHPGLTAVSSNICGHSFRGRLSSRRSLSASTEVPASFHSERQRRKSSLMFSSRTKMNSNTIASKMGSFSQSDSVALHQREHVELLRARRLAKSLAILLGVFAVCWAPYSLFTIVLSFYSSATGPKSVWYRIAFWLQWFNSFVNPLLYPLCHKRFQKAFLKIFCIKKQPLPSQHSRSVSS

For the compound `COc1ccc(-c2nc(N)nc3c2CCCC3C)cc1` (racemic), the Activity entry was “Non-Toxic” in data set [1], “Non-Toxic” in data set [3], 26% in the data set with Mus musculus [7] and 2.6 g with Mus musculus [13]. In the data set with Mus musculus [2], the result was Active. Moreover, the outcome (in the data set with Mus musculus [4]; in data set [8]; with Mus musculus [9]; with Mus musculus [12]; in [17]) was inactive. Also, the entries for the “Ratio AUC” value in data set [5] and in [14] were 85.8% and 16.2%, respectively. In addition, the “inhibition (INH)” value in data set [6] is “Not Active”. Besides, the inhibition result in [10], in [11] and in data set [16] was “inactive” throughout. For the same compound, the Cmax in [15] was 3333.3 ng/mL.

The Cmax is the highest concentration seen after dosing.
